Test results as given in ChEMBL document CHEMBL5724801, “EUbOPEN Chemogenomics Library - Multiplex” (2024).
Values joined by “and” are separate entries in the source; they are usually repeats but may differ in a detail not shown here. Equal entries are not always repeated.

Tested on: HEK-293T
Assay: Multiplex assay against HEK293T
Assay type: toxicity, cell-based
Details: human
Method in brief: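 Imaging took place on a CQ1 microscope at 37°C and 5% CO2 once compound had been added to live cells stained at seeding with Hoechst33342, BioTracker Green Microtubule Cytoskeleton Dye, MitoTracker Red and Annexin V Alexa Fluor 680. CellPathfinder machine-learning gating classed cells as Hoechst high-intensity objects or normal cells, classed normal cells as having healthy, pyknosed or fragmented nuclei, and classed pyknosed cells as mitotic or apoptotic. Tubulin, mitochondrial-mass and membrane-permeability phenotypes are per cents of the healthy-nucleus cells.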

[1] = 12 h, 1 µM, compound concentration 1 uM
[2] = 12 h, 10 µM, compound concentration 10 uM
[3] = 24 h, 1 µM, compound concentration 1 uM
[4] = 24 h, 10 µM, compound concentration 10 uM
[5] = 48 h, 1 µM, compound concentration 1 uM
[6] = 48 h, 10 µM, compound concentration 10 uM

## CC[C@H]1OC(=O)[C@H](C)[C@@H](O[C@H]2C[C@@](C)(OC)[C@@H](O)[C@H](C)O2)[C@H](C)[C@@H](O[C@@H]2O[C@H](C)C[C@H](N(C)C)[C@H]2O)[C@@]2(C)CC(C)=C(O2)[C@H](C)[C@@H](O)[C@]1(C)O
[1]
  Population Apoptotic (%): 35% and 45%
  Population Fragmented Nuclei (%): 8% and 3%
  Population Healthy Nuclei (%): 74% and 84%
  Population Hoechst High Intensity Objects (%): 6% and 7%
  Population Membrane Permeable-Phenotype (%): 0%
  Population Mitochondria Different-Phenotype (%): 56% and 72%
  Population Mitotic Cells (%): 64% and 54%
  Population Normal (%): 93% and 92%
  Population Pyknosed Nuclei (%): 17% and 11%
  Population Tubulin-Different-Phenotype (%): 41% and 27%
  Total Cell Count: 367 and 300
[2]
  Population Apoptotic (%): 55% and 56%
  Population Fragmented Nuclei (%): 8% and 11%
  Population Healthy Nuclei (%): 71% and 72%
  Population Hoechst High Intensity Objects (%): 13% and 10%
  Population Membrane Permeable-Phenotype (%): 0%
  Population Mitochondria Different-Phenotype (%): 87% and 91%
  Population Mitotic Cells (%): 44% and 43%
  Population Normal (%): 86% and 89%
  Population Pyknosed Nuclei (%): 19% and 16%
  Population Tubulin-Different-Phenotype (%): 76% and 77%
  Total Cell Count: 383 and 217
[3]
  Population Apoptotic (%): 20% and 35%
  Population Fragmented Nuclei (%): 8%
  Population Healthy Nuclei (%): 78%
  Population Hoechst High Intensity Objects (%): 3% and 6%
  Population Membrane Permeable-Phenotype (%): 0%
  Population Mitochondria Different-Phenotype (%): 35% and 49%
  Population Mitotic Cells (%): 79% and 64%
  Population Normal (%): 96% and 93%
  Population Pyknosed Nuclei (%): 13% and 12%
  Population Tubulin-Different-Phenotype (%): 24% and 22%
  Total Cell Count: 493 and 371
[4]
  Population Apoptotic (%): 42% and 70%
  Population Fragmented Nuclei (%): 9% and 10%
  Population Healthy Nuclei (%): 75% and 71%
  Population Hoechst High Intensity Objects (%): 11% and 10%
  Population Membrane Permeable-Phenotype (%): 0%
  Population Mitochondria Different-Phenotype (%): 74% and 87%
  Population Mitotic Cells (%): 57% and 29%
  Population Normal (%): 88% and 89%
  Population Pyknosed Nuclei (%): 15% and 18%
  Population Tubulin-Different-Phenotype (%): 75% and 80%
  Total Cell Count: 499 and 254
[5]
  Population Apoptotic (%): 30% and 21%
  Population Fragmented Nuclei (%): 12%
  Population Healthy Nuclei (%): 76% and 78%
  Population Hoechst High Intensity Objects (%): 8% and 6%
  Population Membrane Permeable-Phenotype (%): 0%
  Population Mitochondria Different-Phenotype (%): 28% and 34%
  Population Mitotic Cells (%): 69% and 78%
  Population Normal (%): 91% and 93%
  Population Pyknosed Nuclei (%): 11% and 9%
  Population Tubulin-Different-Phenotype (%): 21% and 20%
  Total Cell Count: 718 and 584
[6]
  Population Apoptotic (%): 50% and 53%
  Population Fragmented Nuclei (%): 12%
  Population Healthy Nuclei (%): 74% and 75%
  Population Hoechst High Intensity Objects (%): 10% and 12%
  Population Membrane Permeable-Phenotype (%): 1% and 0%
  Population Mitochondria Different-Phenotype (%): 61% and 84%
  Population Mitotic Cells (%): 50% and 46%
  Population Normal (%): 89% and 87%
  Population Pyknosed Nuclei (%): 12% and 11%
  Population Tubulin-Different-Phenotype (%): 56% and 73%
  Total Cell Count: 671 and 300

## CC(=O)NCCc1c(Cc2ccccc2)[nH]c2ccccc12 [LUZINDOLE]
[1]
  Population Apoptotic (%): 38% and 43%
  Population Fragmented Nuclei (%): 7% and 5%
  Population Healthy Nuclei (%): 79% and 80%
  Population Hoechst High Intensity Objects (%): 11% and 8%
  Population Membrane Permeable-Phenotype (%): 0%
  Population Mitochondria Different-Phenotype (%): 54% and 68%
  Population Mitotic Cells (%): 61% and 56%
  Population Normal (%): 88% and 91%
  Population Pyknosed Nuclei (%): 12% and 13%
  Population Tubulin-Different-Phenotype (%): 39% and 27%
  Total Cell Count: 412 and 304
[2]
  Population Apoptotic (%): 37% and 53%
  Population Fragmented Nuclei (%): 8% and 5%
  Population Healthy Nuclei (%): 77% and 80%
  Population Hoechst High Intensity Objects (%): 10% and 9%
  Population Membrane Permeable-Phenotype (%): 0%
  Population Mitochondria Different-Phenotype (%): 61% and 72%
  Population Mitotic Cells (%): 62% and 46%
  Population Normal (%): 89% and 90%
  Population Pyknosed Nuclei (%): 14%
  Population Tubulin-Different-Phenotype (%): 45% and 35%
  Total Cell Count: 379 and 315
[3]
  Population Apoptotic (%): 20% and 40%
  Population Fragmented Nuclei (%): 12% and 7%
  Population Healthy Nuclei (%): 75% and 82%
  Population Hoechst High Intensity Objects (%): 7% and 8%
  Population Membrane Permeable-Phenotype (%): 0%
  Population Mitochondria Different-Phenotype (%): 33% and 45%
  Population Mitotic Cells (%): 80% and 60%
  Population Normal (%): 92% and 91%
  Population Pyknosed Nuclei (%): 11% and 10%
  Population Tubulin-Different-Phenotype (%): 26% and 18%
  Total Cell Count: 546 and 379
[4]
  Population Apoptotic (%): 40% and 28%
  Population Fragmented Nuclei (%): 9% and 11%
  Population Healthy Nuclei (%): 81% and 77%
  Population Hoechst High Intensity Objects (%): 10% and 11%
  Population Membrane Permeable-Phenotype (%): 1% and 0%
  Population Mitochondria Different-Phenotype (%): 40% and 58%
  Population Mitotic Cells (%): 60% and 71%
  Population Normal (%): 89% and 88%
  Population Pyknosed Nuclei (%): 8% and 11%
  Population Tubulin-Different-Phenotype (%): 32% and 24%
  Total Cell Count: 502 and 388
[5]
  Population Apoptotic (%): 24% and 46%
  Population Fragmented Nuclei (%): 16% and 12%
  Population Healthy Nuclei (%): 78% and 82%
  Population Hoechst High Intensity Objects (%): 3% and 6%
  Population Membrane Permeable-Phenotype (%): 1% and 0%
  Population Mitochondria Different-Phenotype (%): 16% and 23%
  Population Mitotic Cells (%): 75% and 53%
  Population Normal (%): 96% and 93%
  Population Pyknosed Nuclei (%): 5%
  Population Tubulin-Different-Phenotype (%): 12% and 13%
  Total Cell Count: 965 and 522
[6]
  Population Apoptotic (%): 27% and 36%
  Population Fragmented Nuclei (%): 13% and 11%
  Population Healthy Nuclei (%): 79% and 82%
  Population Hoechst High Intensity Objects (%): 9% and 6%
  Population Membrane Permeable-Phenotype (%): 0%
  Population Mitochondria Different-Phenotype (%): 27% and 32%
  Population Mitotic Cells (%): 72% and 63%
  Population Normal (%): 90% and 93%
  Population Pyknosed Nuclei (%): 7% and 5%
  Population Tubulin-Different-Phenotype (%): 17% and 19%
  Total Cell Count: 742 and 573
